Assay results published in ChEMBL document CHEMBL1138073, “Arylamide derivatives as allosteric inhibitors of the integrin alpha2beta1/type I collagen interaction” (Bioorg Med Chem Lett, 2006).
pIC50: −log10 of the molar value. Active and inactive are the calls of the source. The rule behind the calls is not given here.

How the values were obtained:
[1] = Inhibition of collagen binding to integrin alpha-2-beta-1 in intact platelets; parameters: species or system Homo sapiens
In short: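 Gel-filtered human platelets allowed to adhere to type I collagen immobilized on 96-well plates in presence of inhibitor; inhibition scored by number of bound platelets.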

[2] = Inhibition of collagen binding to integrin alpha-2-beta-1 by ELISA; parameters: species or system Homo sapiens
In short: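 Collagen type I (soluble) immobilized on 96-well plate; recombinant GST-tagged α2 I-domain added with increasing concentrations of inhibitor. Bound I-domain detected with peroxidase-conjugated anti-GST antibody, colorimetric read at 405 nm; IC50 derived from concentration series.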

Platelet = assay: Inhibition of collagen-induced platelet aggregation at 5 uM; format: functional, cell-based; settings: Homo sapiens

pIC50 [1]	pIC50 [2]	SMILES	Activity (Platelet)
4.84	< 4.70	CC(C)(C)c1cc(NC(=O)c2cccc(C(=O)Nc3cc(C(C)(C)C)cc(NC(=O)[C@H](N)Cc4ccc5ccccc5c4)c3SCCN)c2)c(SCCN)c(NC(=O)[C@H](N)Cc2ccc3ccccc3c2)c1	–
< 4.00	< 4.30	CC(C)(C)c1cc(NC(=O)c2cccc(C(=O)Nc3cc(C(C)(C)C)cc(NC(=O)[C@@H](N)CCCN=C(N)N)c3SCCN)c2)c(SCCN)c(NC(=O)[C@@H](N)CCCN=C(N)N)c1	–
< 4.00	< 4.30	CC(C)(C)c1cc(NC(=O)c2cccc(C(=O)Nc3cc(C(C)(C)C)cc(NC(=O)[C@H](N)Cc4cccnc4)c3SCCN)c2)c(SCCN)c(NC(=O)[C@H](N)Cc2cccnc2)c1	–
< 4.00	< 4.30	C[C@@H](N)C(=O)Nc1cc(C(C)(C)C)cc(NC(=O)c2cccc(C(=O)Nc3cc(C(C)(C)C)cc(NC(=O)[C@@H](C)N)c3SCCN)c2)c1SCCN	–
< 4.00	< 4.30	CC(C)(C)c1cc(NC(=O)CN)c(SCCN)c(NC(=O)c2cccc(C(=O)Nc3cc(C(C)(C)C)cc(NC(=O)CN)c3SCCN)c2)c1	–
< 4.00	< 4.30	CC(C)(C)c1cc(NC(=O)CCCN)c(SCCN)c(NC(=O)c2cccc(C(=O)Nc3cc(C(C)(C)C)cc(NC(=O)CCCN)c3SCCN)c2)c1	–
4.76	< 4.70	CC(C)(C)c1cc(NC(=O)c2cccc(C(=O)Nc3cc(C(C)(C)C)cc(NC(=O)[C@H](N)Cc4c[nH]c5ccccc45)c3SCCN)c2)c(SCCN)c(NC(=O)[C@H](N)Cc2c[nH]c3ccccc23)c1	–
5.47	5.32	CC(C)(C)c1cc(NC(=O)c2cccc(C(=O)Nc3cc(C(C)(C)C)cc(NC(=O)[C@@H](N)Cc4ccc5ccccc5c4)c3SCCN)c2)c(SCCN)c(NC(=O)[C@@H](N)Cc2ccc3ccccc3c2)c1	Active

Further lines, the compound ahead of its results:

SMILES	pIC50 [1]	pIC50 [2]	Activity (Platelet)
NCCSc1c(NC(=O)c2cccc(C(=O)Nc3cccc(NC(=O)[C@@H](N)Cc4ccc5ccccc5c4)c3SCCN)c2)cccc1NC(=O)[C@@H](N)Cc1ccc2ccccc2c1	5.00	5.21	–
NCCSc1c(N)cccc1NC(=O)c1cccc(C(=O)Nc2cccc(NC(=O)[C@H](N)Cc3cccnc3)c2SCCN)c1	< 4.00	< 4.30	–
NCCSc1c(N)cccc1NC(=O)c1cccc(C(=O)Nc2cccc(NC(=O)[C@H](N)Cc3ccc4ccccc4c3)c2SCCN)c1	4.19	< 4.30	–
NCCSc1c(NC(=O)c2cccc(C(=O)Nc3cccc(NC(=O)[C@H](N)Cc4ccc5ccccc5c4)c3SCCN)c2)cccc1NC(=O)[C@H](N)Cc1ccc2ccccc2c1	4.77	4.71	–
CC(C)(C)c1ccc(SCCN)c(NC(=O)c2cc(C(=O)Nc3cc(C(C)(C)C)ccc3SCCN)c(OCCN)cc2OCCN)c1	< 4.00	< 4.30	–
NCCSc1c(N)cccc1NC(=O)c1cccc(C(=O)Nc2cccc(NC(=O)[C@@H](N)Cc3ccc4ccccc4c3)c2SCCN)c1	4.07	< 4.30	–
NCCOc1cc(C(=O)Nc2cccc(NC(=O)[C@H](N)Cc3ccccc3)c2SCCN)cc(C(=O)Nc2cccc(NC(=O)[C@H](N)Cc3ccccc3)c2SCCN)c1	4.36	< 4.30	–
